The source made the active and inactive calls. The rule behind the calls is not given here. Where a SMILES comes first, the peptide text is derived from it.
How the values were obtained:
Lipid bilayer [1] = assay: Inhibition of PEG-induced DOPC/DOPE/DOPG/CH (50/30/10/10 mol%) (10 CH) small unilamellar vesicles fusion assessed as content mixing at 1:100 compound: lipid concentration preincubated for 10 mins followed by PEG addition by spectrofluorometric analysis (reference value: 33 %)
Outline: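 Tb3+-loaded (8 mM TbCl3) and DPA-loaded (80 mM) SUVs, external probe removed by Sephadex G-75, mixed 1:1 at 200 μM total lipid in 10 mM TES, 100 mM NaCl, 1 mM EDTA, 1 mM CaCl2, pH 7.4, 37 °C; 2 μM peptide added 10 min before 6% (w/v) PEG; Tb/DPA fluorescence rise over time, normalized with detergent; inhibition relative to no-peptide control.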

Lipid bilayer [2] = assay: Inhibition of PEG-induced DOPC/DOPE/DOPG/CH (40/30/10/20 mol%) (20 CH) small unilamellar vesicles fusion assessed as content mixing at 1:100 compound: lipid concentration preincubated for 10 mins followed by PEG addition by spectrofluorometric analysis
Outline: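 Content mixing by Tb3+/DPA complex fluorescence. Vesicles loaded with 8 mM TbCl3 or 80 mM DPA, external probe removed by gel filtration. Mixed 1:1 at 200 μM lipid; peptide 2 μM added 10 min before 6% (w/v) PEG, 37 °C. Normalised to co-encapsulated and detergent-treated samples.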

inhibition (Lipid bilayer [1]): 5%
inhibition (Lipid bilayer [2]): inactive
SMILES: CC[C@H](C)[C@H](NC(=O)[C@H](CC(C)C)NC(=O)[C@H](C)NC(=O)[C@@H](NC(=O)[C@H](Cc1ccccc1)NC(=O)[C@H](CCCCN)NC(=O)[C@@H]1CCCN1C(=O)[C@H](CC(N)=O)NC(=O)[C@@H](NC(=O)[C@H](C)NC(=O)[C@H](CS)NC(=O)[C@H](Cc1ccccc1)NC(=O)CNC(=O)[C@H](CO)NC(=O)[C@H](CC(=O)O)NC(=O)[C@H](Cc1c[nH]c2ccccc12)NC(=O)[C@@H](NC(=O)[C@@H](N)[C@@H](C)O)[C@@H](C)O)C(C)C)C(C)C)C(=O)N[C@@H](CS)C(=O)N[C@@H](CCC(=O)O)C(=O)N[C@@H](C)C(=O)N[C@@H](CO)C(=O)NCC(=O)O (H-TTWDSGFCAVNPKFVALICEASG-OH)

Reference: ChEMBL document CHEMBL6182829, “Developing peptide-based fusion inhibitors as an antiviral strategy utilizing coronin 1 as a template” (RSC Med Chem, 2025)
